Arrestin-AP2 inh: blocks beta-arrestin peptide binding to AP2 adaptin. FITC-arrestin peptide / GST-AP2 beads, flow cytometry; AP2 beta2 appendage carries R879A mutation. AID 504490. actives 0.31% (n = 340,000). inhibition, % at 10 µM;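 active means inhibition above a set limit, near 3 SD of compounds lacking own fluorescence, cut at about 54% in these data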;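 further: plate controls were DMSO wells for no effect and 5 µM unlabelled arrestin peptide for full effect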
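Assay system: GST-AP2 R879A bound to glutathione beads, E. coli-expressed; Medium: PBS with 0.05% Tween 20 and 0.1% BSA; Also added: fluorescein-tagged arrestin peptide at 50 nM final; Timing: 12 min plus 1 h, RT; Measured by: flow cytometry, FL1 (488/535 nm); Evaluation: percent drop in bead-associated FITC signal.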
MEKK3 PB1 HTS: raises or lowers MEK5 binding to the human MEKK3 PB1 domain; Q99759; bead-based flow cytometry, Alexa488-MEK5 binding to MEKK3; actives lie on both sides; 0 = blocked by unlabeled MEK5, 100 = vehicle; binding response (% of control), % at 10 µM; actives 1.4% (n = 290,000); AID 1529;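 active means binding response more than 3 SD above or below the average of its plate-row segment, actives on both sides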;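 further: Alexa488 bead fluorescence after subtracting the streptavidin-only scavenger bead signal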
Target sequence (Q99759 whole entry, looked up, the tested form may be a part): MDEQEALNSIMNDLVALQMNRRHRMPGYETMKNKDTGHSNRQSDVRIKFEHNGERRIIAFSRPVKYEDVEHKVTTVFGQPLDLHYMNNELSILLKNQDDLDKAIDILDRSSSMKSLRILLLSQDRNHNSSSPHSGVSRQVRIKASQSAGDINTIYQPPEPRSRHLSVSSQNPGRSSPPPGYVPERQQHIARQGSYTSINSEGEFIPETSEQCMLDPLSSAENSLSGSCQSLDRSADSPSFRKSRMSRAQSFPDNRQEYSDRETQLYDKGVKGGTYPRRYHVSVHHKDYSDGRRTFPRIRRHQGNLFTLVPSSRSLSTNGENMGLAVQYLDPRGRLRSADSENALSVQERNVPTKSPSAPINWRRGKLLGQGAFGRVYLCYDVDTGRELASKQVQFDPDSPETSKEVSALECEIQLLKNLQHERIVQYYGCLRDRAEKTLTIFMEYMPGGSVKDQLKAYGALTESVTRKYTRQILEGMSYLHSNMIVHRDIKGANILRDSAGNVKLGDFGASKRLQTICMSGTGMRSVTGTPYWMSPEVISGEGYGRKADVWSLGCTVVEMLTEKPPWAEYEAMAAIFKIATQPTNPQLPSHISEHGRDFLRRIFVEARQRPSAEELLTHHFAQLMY
MEKK2wt PB1 HTS: raises or lowers MEK5 binding to wildtype human MEKK2 PB1 domain. bead flow cytometry, Alexa488-MEK5 binding to MEKK2 WT; actives lie on both sides. binding response (% of control), % at 10 µM. actives 1.1% (n = 290,000); in the data active means binding response below about 67% or above about 130%
MEKK2 mut-MEK5: signal of MEK5 binding to mutant human MEKK2 PB1 domain. bead flow cytometry, Alexa488-MEK5 binding to MEKK2 mutant. percent response, % at 10 µM. actives 0.35% (n = 290,000). AID 1530; in the data active means percent response above about 24%, passing the limit was not always enough
MEKK2wt confirm: raises or lowers MEK5 binding to wildtype human MEKK2, retest; shares compounds with MEKK3 PB1 HTS; bead flow cytometry, Alexa488-MEK5 binding to MEKK2 WT; actives lie on both sides; binding response (% of control), % at 10 µM; actives 2.4% (n = 5,900); in the data active means binding response below about 16% or above about 210%; inactive means in between
MEKK2mut-MEK5: signal of MEK5 binding to mutant human MEKK2, retest; shares compounds with MEKK3 PB1 HTS; bead flow cytometry, Alexa488-MEK5 binding to MEKK2 mutant; percent response, % at 10 µM; actives 2% (n = 5,900); AID 1893; in the data active means percent response mostly above about 71%, no sharp cut-off; inactive means mostly below about 38%;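 further: higher means compound restores mutant binding toward wildtype level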
MEKK3-MEK5 inh: confirmation of inhibitors of MEK5 binding to human MEKK3. shares compounds with MEKK3 PB1 HTS. bead flow cytometry, Alexa488-MEK5 binding to MEKK3; hits give low values. binding response (% of control), % at 10 µM. actives 1.8% (n = 5,900). AID 1894;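 active means binding response below 72% of control, or above a set upper limit, though filed actives all read lower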;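 further: 100% = DMSO only wells and 0% = binding blocked by excess unlabeled MEK5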
Numbers without * were called inactive; / = no result shown; [ ] = dose if it differs, or a comment. Hits are enriched below; roughly 2.3% of the tested compounds scored in any of these assays.

SMILES | Arrestin-AP2 inh | MEKK3 PB1 HTS | MEKK2wt PB1 HTS | MEKK2 mut-MEK5 | MEKK2wt confirm | MEKK2mut-MEK5 | MEKK3-MEK5 inh
CCCS(=O)(=O)c1nc(S(=O)(=O)c2ccc(C)cc2)c(N2CCOCC2)s1 | -5.8 | 101.0 | 102.0 | 5.0 | / | / | /
C=Cn1cc[n+](CC(=O)C(C)(C)C)c1 | -2.6 | 137.0* | 107.0 | 2.0 | 106.0 | 10.0 | 106.0
COc1ccc(C(C)=O)cc1CSc1nc2ccccc2c(=O)n1-c1cccc(C)c1 | 18.4 | 156.0* | 102.0 | -1.0 | 98.0 | 0.0 | 105.0
O=C(O)CC1(CC(=O)Nc2ccc3ccccc3c2)CCCCC1 | -2.0 | 1.0*[inhibitor] | -1.0*[inhibitor] | -9.0 | 100.0 | 3.0 | 105.0
CN(CC(=O)Nc1cccc(F)c1)C(=O)/C=C/c1cn(Cc2ccccc2)nc1-c1cccnc1 | -13.1 | / | / | / | / | / | /
COc1ccc(C(=O)Nc2ccc(NC(=O)c3cccs3)cc2)cc1Cl | -1.2 | 130.0* | 103.0 | 0.0 | 96.0 | -2.0 | 101.0
CC(C)NC(=S)N/N=C/c1c[nH]c2ccccc12 | 8.8 | 103.0 | 100.0 | -2.0 | / | / | /
O=C1CS/C(=N/N=C/c2c[nH]c3ccccc23)N1 | 15.9 | 98.0 | 93.0 | -5.0 | / | / | /
COCCN(C(=O)CC1C(=O)NCCN1Cc1ccc(-c2ccccc2)cc1)C(C)C (stereo not given) | 3.0 | 108.0 | 126.0 | 23.0 | / | / | /
COc1ccc(C(CNC(=O)c2ccc(C)c(S(=O)(=O)Nc3ccccc3OC)c2)N2CCCC2)cc1 (stereo not given) | -2.5 | 112.0 | 154.0* | 29.0* | 162.0 | 44.0 | 114.0
COC(=O)C1=C(C)N(Cc2ccccc2)C(=NCc2cccc(C(F)(F)F)c2)N[C@H]1c1cccc(F)c1 | 0.8 | 108.0 | 208.0* | 89.0* | 221.0* | 64.0 | 108.0
COc1ccc(-n2c(C)cc(-c3csc(N)n3)c2C)cc1 | -5.0 | 128.0* | 98.0 | 2.0 | 106.0 | 4.0 | 98.0
COc1ccccc1NCC(=O)N/N=C/C=C/c1ccccc1 | -9.8 | 70.0*[inhibitor] | 96.0 | 3.0 | 99.0 | -3.0 | 99.0
O=C(NCCCN1CCCCC1)c1ccc2c(c1)NC(=O)c1ccccc1S2 | -9.4 | 96.0 | 105.0 | 5.0 | / | / | /
O=C(COC(=O)/C=C/c1cccc(Cl)c1)NCCC1=CCCCC1 | -0.4 | 130.0* | 109.0 | 2.0 | 103.0 | 3.0 | 104.0
CN1CCN(C(=O)COCc2cc(-c3ccc4c(c3)OCO4)on2)CC1 | 16.2 | 98.0 | 102.0 | -1.0 | / | / | /
COc1ccc(NC(=S)N2CCC(NC(=O)C3CCCCC3)CC2)cc1 | 0.5 | 102.0 | 99.0 | -1.0 | / | / | /
CCN(CC)CCN(C(=O)c1ccc2c(c1)CCCC2)c1nc2ccc(F)cc2s1 | 23.4 | 108.0 | 154.0* | 8.0 | 136.0 | 10.0 | 105.0
COc1ccc(NC(=O)c2ccco2)cc1NC(=O)c1ccco1 | 17.8 | 105.0 | 109.0 | -2.0 | / | / | /
CCCCC1C(=O)N(c2ccccc2)N(c2ccc(O)cc2)C1=O (stereo not given) | 7.6 | / | / | / | / | / | /
O=C(OCC(=O)N1CCc2ccccc21)[C@@H]1CC(O)CN1S(=O)(=O)c1ccc(Cl)cc1 (stereo not given in full) | 9.5 | / | / | / | / | / | /
CCc1ccc(CN(C)C(=O)CCc2nnc(COc3ccccc3)o2)cc1 | 7.3 | 102.0 | 94.0 | -4.0 | / | / | /
Cc1cc(/C=C2/SC(=O)N(CC(=O)N3CCOCC3)C2=O)c(C)n1-c1ccccc1F | 25.6 | 148.0* | 105.0 | 0.0 | 103.0 | -8.0 | 98.0
Cc1nn(CC(=O)N(C)C2(C#N)CCCCC2)c(C)c1[N+](=O)[O-] | 22.0 | / | / | / | / | / | /
Cc1nn(-c2ccccc2)c(Cl)c1CN(C(=O)CCl)c1ccc(Cl)cc1 | -4.0 | 145.0* | 112.0 | 3.0 | 100.0 | -2.0 | 103.0
SMILES | Arrestin-AP2 inh | MEKK3 PB1 HTS | MEKK2wt PB1 HTS | MEKK2 mut-MEK5 | MEKK2wt confirm | MEKK2mut-MEK5 | MEKK3-MEK5 inh
O=C(NCCN1CCCCC1)c1ccco1 | 4.1 | 129.0* | 116.0 | 5.0 | 101.0 | 0.0 | 100.0
CCC1=Nc2cc(C(=O)NCCCOC)ccc2Sc2ccccc21 | 0.1 | 125.0* | 127.0 | 6.0 | 98.0 | 0.0 | 105.0
c1ccc2nc3ccccc3nc2c1 | 1.9 | 46.0*[inhibitor] | 68.0 | 1.0 | 103.0 | 7.0 | 105.0
CCCCN1CCc2c1nc1ccc(Br)cc1c2N | 31.2 | 106.0 | 147.0* | 17.0 | 148.0 | 27.0 | 110.0
Cc1ccc(Cl)c(OC(=O)c2ccc(N3CCOCC3)c([N+](=O)[O-])c2)c1 | 2.1 | 137.0* | 109.0 | 1.0 | 99.0 | -2.0 | 104.0
CC1CN(c2ccc([N+](=O)[O-])c(NCCOc3ccccc3)c2)CC(C)N1 (stereo not given) | 5.7 | 109.0 | 170.0* | 18.0 | 140.0 | 22.0 | 107.0
CCOP(=O)(OCC)c1nc(-c2ccc(Cl)cc2Cl)oc1N1CCCCC1 | -1.2 | 39.0*[inhibitor] | 49.0 | -15.0 | 99.0 | -3.0 | 103.0
CCc1ccc(NS(=O)(=O)c2cccs2)cc1 | 37.3 | 114.0 | 88.0 | 39.0* | 96.0 | -7.0 | 99.0
CCNCCC(=O)N1c2ccccc2Sc2ccc(C(F)(F)F)cc21 | 15.3 | 105.0 | 114.0 | 5.0 | / | / | /
CC(C)OC(=O)c1c(NC(=O)Cn2cnc([N+](=O)[O-])n2)sc2c1CCCC2 | 4.6 | 116.0 | 117.0 | 4.0 | / | / | /
CCN(CC)c1ccc(NC(=O)CN2CCN(CC(=O)Nc3ccccc3OC)CC2)cc1 | 12.4 | 105.0 | 104.0 | 4.0 | / | / | /
c1ccc(Cn2nnc3c(NCC4CCCO4)ncnc32)cc1 (stereo not given) | -8.9 | 61.0*[inhibitor] | 65.0 | -8.0 | 106.0 | 10.0 | 107.0
O=C(NNC(=S)Nc1cccc2ccccc12)c1cccc(Br)c1 | 35.9 | 80.0*[inhibitor] | 85.0 | -7.0 | 90.0 | -7.0 | 91.0
CCC(C)[C@H](N)c1cn([C@@H](Cc2cc3ccccc3[nH]2)C(=O)N2CCNCC2)nn1 (stereo not given in full) | -0.8 | 92.0 | 151.0* | 34.0 | 147.0 | 45.0 | 111.0
Cc1oc2c(C)c(O)ccc2c(=O)c1-c1cnn(-c2ccccc2)c1 | -4.7 | 69.0*[inhibitor] | 81.0 | -12.0 | 97.0 | -4.0 | 99.0
COc1ccc(CCN2C(=O)C(Oc3ccccc3C)C2c2ccc3c(c2)OCO3)cc1 (stereo not given) | 35.9 | 156.0* | 109.0 | 1.0 | 93.0 | -10.0 | 98.0
COc1ccccc1C(=O)Nc1ccc(S(=O)(=O)N2CCOCC2)cc1 | -5.1 | 107.0 | 103.0 | 24.0* | 97.0 | 1.0 | 105.0

Source: PubChem (NMMLSC)
